# High-throughput results from PubChem.
# STEP block = inhibitors of human striatal-enriched phosphatase STEP. P54829. AID 588621. 0.25% of 360,000 active. inhibition, % at 20 µM. recombinant STEP, OMFP fluorogenic substrate, fluorescence;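 active means inhibition at 20 µM, scaled per plate between control wells, above about 37%, limit read from the data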;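 further: 0% = DMSO with enzyme and substrate and 100% = substrate only without enzyme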
#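 medium = Bis-Tris buffer pH 6.0, 2.5 mM DTT, 0.005% Tween 20 | test system = STEP (striatal-enriched tyrosine phosphatase) enzyme, cell-free | measure = normalized % inhibition | compound dosing = 20 µM, 1% DMSO | also added = 25 µM OMFP | schedule = reaction 20 min, ambient temperature | measured by = fluorescence read at 480 nm ex / 540 nm em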
# SUMO1-SIM PPI = SUMO1-SIM interaction modulation. 0.33% of 360,000 active. P63165. SUMO1 binding to a labelled peptide, TR-FRET, 1 h. inhibition, % at 20 µM; in the data active means inhibition above about 37%
# Scp-1 inhibitor = Scp-1 (human) phosphatase inhibition; Recombinant Scp1, phosphopeptide, malachite green phosphate absorbance; inhibition, % at 20 µM; 0.88% of 340,000 active; AID 493091;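 active means inhibition above about 50% at 20 µM, limit read from the data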;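 further: plate controls were DMSO wells with enzyme for no effect and wells lacking enzyme for full effect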
#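 Material: truncated SCP-1 phosphatase (76-261aa) / Buffer or medium: 50 mM Tris acetate pH 5.5, 0.005% Tween-20, 10 mM MgCl2 / Compound dosing: one concentration, 20 µM, with 1.0% DMSO / Incubation: 45 min room-temperature reaction, 5 min colour, 30 min stabiliser / Detection: colorimetric free-phosphate detection, absorbance 630 nm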
# LMPTP block = LMPTP (human) inhibition | P24666 | recombinant LMPTP-A, OMFP fluorogenic substrate, fluorescence intensity | inhibition, % at 20 µM | 0.22% of 360,000 active | AID 651560;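 active means compounds that cut the enzyme signal by at least half of the control window in the single-dose screen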;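 further: plate controls were DMSO wells with enzyme plus substrate for no effect and substrate without enzyme for full effect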
#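 Test system: LMPTP-A phosphatase enzyme; input: 0.625 nM LMPTP-A final; reagent: OMFP substrate, 400 µM final; compound dosing: 20 µM single dose, 3% DMSO; incubation: 50 min dark incubation at room temperature; measured by: endpoint fluorescence intensity from OMFP dephosphorylation; measure: % inhibition relative to no-enzyme and uninhibited control wells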
# DNMT1 block = inhibitors of human DNMT1; 0.83% of 360,000 active; DNMT1 molecular beacon, Hinp1I cleavage, fluorescence; P26358; AID 588458; inhibition (reported as % activation of signal), % at 10 µM; in the data active means inhibition above about 50%
# NadD block = blocks S. aureus nicotinate mononucleotide adenylyltransferase | purified NadD enzyme, colorimetric absorbance read-out | inhibition, % at 20 µM | 0.78% of 360,000 active | AID 602399; in the data active means inhibition above about 26%
# DNMT1 confirm = confirmation of human DNMT1 inhibitors; shares compounds with DNMT1 block; DNMT1 molecular beacon HinP1I cleavage, fluorescence; inhibition, % at 10 µM; 8% of 2,300 active; AID 602385;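 active means average inhibition of at least 30% in the single-concentration confirmation test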
# Beacon interf = beacon fluorescence artifact counter-screen | DNMT1 molecular beacon spectral interference counterscreen, fluorescence 485/520 | 1% of 2,300 active | activation (fluorescence interference), % at 10 µM | shares compounds with DNMT1 block;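 active means activation of at least 30% at 10 µM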;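 further: DNMT1 catalytic domain with a HinP1I cleavage step and a FAM/dabcyl DNA beacon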
# * hit, by the source's call; . = no result given. Compounds with a hit are over-represented: about 2.3% of the library has one in this group of screens.
SMILES,STEP block,SUMO1-SIM PPI,Scp-1 inhibitor,LMPTP block,DNMT1 block,NadD block,DNMT1 confirm,Beacon interf
COc1cc2oc(=O)cc(-c3ccc(-c4ccc(OC(F)(F)F)cc4)cc3)c2c(OC)c1OC,2.8,3.9,-8.0,13.5,61.3*,3.6,0.3,1.4
CCN(CC)c1ccc2cc(C(C)=O)c(=O)oc2c1,-19.0,-18.7,-7.6,1.9,26.6,-1.0,.,.
COc1ccc(C(=O)Nc2ccc(C)cn2)c(OC)c1,1.2,7.0,-9.0,-1.1,73.8*,3.3,1.4,3.0
O=C(CCCN1C(=O)/C(=C\c2ccco2)SC1=S)Nc1ccc(O)cc1C(=O)O,43.0*,63.5*,68.8*,9.2,98.6*,-2.6,3.8,-2.5
O=C(Nc1ccccc1F)Nc1ccccc1Br,3.1,0.3,-6.6,-0.8,-0.8,-1.4,.,.
COc1ccc(-n2cc(C#N)c(=O)n(Cc3ccc(F)cc3)c2=O)cc1,-2.0,0.7,-4.1,0.0,0.9,2.6,.,.
O=C(Nc1c2c(nn1-c1ccccc1)CS(=O)(=O)C2)c1ccc(Br)o1,-3.3,-2.2,.,1.1,9.0,4.2,.,.
CCc1nn2c(=O)cc(COc3ccc(NC(=O)c4ccco4)cc3)nc2s1,-1.5,4.4,7.7,0.7,1.1,6.3,.,.
C[N+](C)(C)CCCCCCC(=O)/C=N/O,-3.6,-1.1,37.1,-2.9,-2.7,14.3,.,.
COc1cccc(NC(=S)NN=C2CCCCCC2)c1,3.4,-0.6,-6.5,0.4,3.3,-2.6,.,.
COc1ccc2[nH]c3c(c2c1)CCN1C(=O)C(CC(=O)NCc2ccc(OC)c(OC)c2)C[C@H](C(=O)N2CCCCC2)[C@@]31CCc1ccccc1 (some centres not stated),0.3,-0.1,-1.3,2.8,-19.6,-0.9,.,.
CCN(CC)c1ccc2cc(-c3nnc(-c4ccncc4)o3)c(=O)oc2c1,-189.6,-5.9,-4.3,6.1,136.3*,11.8,88.0*,60.9*
Cc1ccsc1/C=N/N=C/c1sccc1C,2.0,-10.0,-2.0,2.3,56.0*,-5.1,4.1,3.5
COc1cc([N+](=O)[O-])ccc1NC(=O)CSc1ccccn1,-0.4,-27.2,.,0.0,-3.9,-1.2,.,.
Cc1cccn2c(=O)c3cc(C(=O)NCCC4=CCCCC4)n(C)c3nc12,1.5,3.0,21.5,2.0,59.1*,1.6,0.1,-7.1
Cc1csc2c(N3CCN(C(=O)Nc4ccccc4)CC3)ncnc12,-0.8,6.2,7.6,1.3,3.9,1.2,.,.
COc1cccc(/C=N/NC(=O)c2ccc(-c3ccccc3)cc2)c1O,0.6,2.0,0.0,13.8,18.4,15.2,.,.
COc1ccc(CNC(=O)[C@@H]2CC=C[C@@H]3CCN(Cc4ccc(Cl)c(Cl)c4)C(=O)[C@@H]32)cc1,1.2,5.2,12.2,4.1,0.8,10.2,.,.
O=[N+]([O-])c1ccc2[nH]ccc2c1,.,-19.4,.,-2.7,.,1.1,.,.
O=C(/C=C/c1ccco1)c1cccc([N+](=O)[O-])c1,1.6,6.1,29.9,13.8,61.7*,21.4,2.9,2.1
COc1ccc(-n2c(SCC(=O)N3CCc4ccccc43)nnc2-c2c[nH]c3ccccc23)cc1,5.3,2.1,-5.8,-0.3,67.1*,2.8,-2.8,-4.7
COc1cc(-c2c(C(=O)c3ccccc3)[nH]c(N)c2C(N)=O)ccc1F,.,-10.8,.,-0.5,.,1.8,.,.
Oc1ccc(Br)cc1/C=N/n1c(-c2ccccc2)n[nH]c1=S,-0.8,5.9,2.3,-1.7,82.2*,7.1,5.2,2.6
CCOC(=O)C1=C(C)N=c2s/c(=C/c3ccc(OCC(=O)O)cc3)c(=O)n2C1c1cc(OC)c(OC)c(OC)c1 (configuration not stated),0.9,-4.9,4.5,-1.9,11.9,12.4,.,.
